Measured values: ChEMBL document CHEMBL1649151, “Urinary bactericidal activity of Doripenem versus that of levofloxacin in patients with complicated urinary tract infections or pyelonephritis” (Antimicrob Agents Chemother, 2009)
Converted amounts (≈) assume the structure as drawn.

Experiments:
Serratia marcescens [1] = experiment: Antimicrobial activity against Serratia marcescens 2297260 B-U isolated from patient with pyelonephritis assessed as >3-log reduction in urinary bacterial titer after 24 hrs; format: functional, Urine
Escherichia coli [2] = experiment: Antimicrobial activity against Escherichia coli 1821386 B-D isolated from patient with pyelonephritis assessed as >3-log reduction in urinary bacterial titer after 4 hrs; format: functional, Urine
Outline: (§1)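 Urine was collected on day 3 of i.v. therapy (steady state) over 4-h intervals from infusion start (0–4 to 20–24 h), stored at –80°C and sterile filtered. It was serially diluted twofold (1:0 up to 1:131,072) in the patient's own pre-dose drug-free urine. Microdilution used a final inoculum of 1.0 x 10^6 to 9.5 x 10^6 CFU/ml, incubated 18 h at 37°C in air. 10 µl was subcultured onto 5% blood Columbia agar for 24 h at 37°C. The bactericidal endpoint was >99.9% (>3-log) kill, reported as a reciprocal titer.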

Escherichia coli [3] = experiment: Antimicrobial activity against Escherichia coli 1889647 B-H isolated from patient with pyelonephritis assessed as >3-log reduction in urinary bacterial titer after 4 hrs; format: functional, Urine; outline: as §1
Staphylococcus aureus [4] = experiment: Antimicrobial activity against Staphylococcus aureus 1889640 A-Z isolated from patient with pyelonephritis assessed as >3-log reduction in urinary bacterial titer after 16 hrs; format: functional, Urine
[5] = system: Staphylococcus epidermidis; experiment: Antimicrobial activity against Staphylococcus epidermidis 1949822 B-J isolated from patient with pyelonephritis assessed as >3-log reduction in urinary bacterial titer after 4 hrs; format: functional, Urine
Serratia marcescens [6] = experiment: Antimicrobial activity against Serratia marcescens 2297260 B-U isolated from patient with pyelonephritis assessed as >3-log reduction in urinary bacterial titer after 4 hrs; format: functional, Urine
Serratia marcescens [7] = experiment: Antimicrobial activity against Serratia marcescens 2297260 B-U isolated from patient with pyelonephritis assessed as >3-log reduction in urinary bacterial titer after 20 hrs; format: functional, Urine
Enterococcus faecalis [8] = experiment: Antimicrobial activity against Enterococcus faecalis 2215767-10 B-S isolated from patient with pyelonephritis assessed as >3-log reduction in urinary bacterial titer after 24 hrs; format: functional, Urine
Outline: (§2)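 Urine was collected before dosing and on day 3 of i.v. therapy (steady state), in 4-h intervals from infusion start (0–4 to 20–24 h), stored at −80°C and sterile filtered. It was serially diluted twofold (1:0 to 1:131,072) in the patient's drug-free pre-dose urine. Microdilution used an inoculum of 1.0 x 10^6–9.5 x 10^6 CFU/ml, incubated 18 h at 37°C, then subcultured 24 h on blood agar. The endpoint was >99.9% kill, reported as reciprocal titer.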

Escherichia coli [9] = experiment: Antimicrobial activity against Escherichia coli 1655646 A-Y isolated from patient with pyelonephritis by Etest; format: functional
Enterococcus faecalis [10] = experiment: Antimicrobial activity against Enterococcus faecalis 2215767-10 B-S isolated from patient with pyelonephritis assessed as >3-log reduction in urinary bacterial titer after 4 hrs; format: functional, Urine; outline: as §2
Escherichia coli [11] = experiment: Antimicrobial activity against Escherichia coli 2062716 B-R isolated from patient with pyelonephritis assessed as >3-log reduction in urinary bacterial titer after 20 hrs; format: functional, Urine
Outline: (§3)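 Patient urine was collected on day 3 of i.v. therapy (steady state) over 4-h intervals after infusion start, stored at –80°C, and sterile filtered. It was twofold serially diluted (1:0 to 1:131,072) in the patient's own pre-dose drug-free urine, inoculated to 1.0 x 10^6–9.5 x 10^6 CFU/ml, and incubated for 18 h at 37°C. Subcultures were grown on blood agar for 24 h. The UBT is the reciprocal of the highest dilution giving >99.9% kill.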

[12] = system: Staphylococcus epidermidis; experiment: Antimicrobial activity against Staphylococcus epidermidis 2297262-9 B-V isolated from patient with pyelonephritis by Etest; format: functional
Enterococcus faecalis [13] = experiment: Antimicrobial activity against Enterococcus faecalis 2297262-10 B-V isolated from patient with pyelonephritis assessed as >3-log reduction in urinary bacterial titer after 24 hrs; format: functional, Urine; outline: as §2
Staphylococcus aureus [14] = experiment: Antimicrobial activity against Staphylococcus aureus 1889640 A-Z isolated from patient with pyelonephritis by Etest; format: functional
Escherichia coli [15] = experiment: Antimicrobial activity against Escherichia coli 1821386 B-D isolated from patient with pyelonephritis assessed as >3-log reduction in urinary bacterial titer after 12 hrs; format: functional, Urine; outline: as §1
Pseudomonas aeruginosa [16] = experiment: Antimicrobial activity against Pseudomonas aeruginosa 2062713 B-Q isolated from patient with pyelonephritis assessed as >3-log reduction in urinary bacterial titer after 4 hrs; format: functional, Urine
Escherichia coli [17] = experiment: Antimicrobial activity against Escherichia coli 1889647 B-H isolated from patient with pyelonephritis assessed as >3-log reduction in urinary bacterial titer after 12 hrs; format: functional, Urine; outline: as §1
Escherichia coli [18] = experiment: Antimicrobial activity against Escherichia coli 2062716 B-R isolated from patient with pyelonephritis assessed as >3-log reduction in urinary bacterial titer after 4 hrs; format: functional, Urine; outline: as §3
Enterococcus faecalis [19] = experiment: Antimicrobial activity against Enterococcus faecalis 2297262-10 B-V isolated from patient with pyelonephritis assessed as >3-log reduction in urinary bacterial titer after 20 hrs; format: functional, Urine; outline: as §2
[20] = system: Staphylococcus epidermidis; experiment: Antimicrobial activity against Staphylococcus epidermidis 2297262-9 B-V isolated from patient with pyelonephritis assessed as >3-log reduction in urinary bacterial titer after 8 hrs; format: functional, Urine
Serratia marcescens [21] = experiment: Antimicrobial activity against Serratia marcescens 2297260 B-U isolated from patient with pyelonephritis assessed as >3-log reduction in urinary bacterial titer after 8 hrs; format: functional, Urine
Escherichia coli [22] = experiment: Antimicrobial activity against Escherichia coli 1655646 A-Y isolated from patient with pyelonephritis assessed as >3-log reduction in urinary bacterial titer after 4 hrs; format: functional, Urine; outline: as §2
Escherichia coli [23] = experiment: Antimicrobial activity against Escherichia coli 1889647 B-H isolated from patient with pyelonephritis by Etest; format: functional
Escherichia coli [24] = experiment: Antimicrobial activity against Escherichia coli 1889647 B-H isolated from patient with pyelonephritis assessed as >3-log reduction in urinary bacterial titer after 8 hrs; format: functional, Urine; outline: as §1
Escherichia coli [25] = experiment: Antimicrobial activity against Escherichia coli 2062716 B-R isolated from patient with pyelonephritis assessed as >3-log reduction in urinary bacterial titer after 16 hrs; format: functional, Urine; outline: as §3
Escherichia coli [26] = experiment: Antimicrobial activity against Escherichia coli 1889645 B-I isolated from patient with pyelonephritis assessed as >3-log reduction in urinary bacterial titer after 8 hrs; format: functional, Urine; outline: as §1
Escherichia coli [27] = experiment: Antimicrobial activity against Escherichia coli 1821385 B-C isolated from patient with pyelonephritis by Etest; format: functional
Enterococcus faecalis [28] = experiment: Antimicrobial activity against Enterococcus faecalis 2215770 B-T isolated from patient with pyelonephritis assessed as >3-log reduction in urinary bacterial titer after 8 hrs; format: functional, Urine; outline: as §2
Escherichia coli [29] = experiment: Antimicrobial activity against Escherichia coli 1821385 B-C isolated from patient with pyelonephritis assessed as >3-log reduction in urinary bacterial titer after 20 hrs; format: functional, Urine; outline: as §1
Escherichia coli [30] = experiment: Antimicrobial activity against Escherichia coli 1949826 B-L isolated from patient with pyelonephritis assessed as >3-log reduction in urinary bacterial titer after 4 hrs; format: functional, Urine; outline: as §3
Enterococcus faecalis [31] = experiment: Antimicrobial activity against Enterococcus faecalis 2215770 B-T isolated from patient with pyelonephritis assessed as >3-log reduction in urinary bacterial titer after 4 hrs; format: functional, Urine; outline: as §2
Enterococcus faecalis [32] = experiment: Antimicrobial activity against Enterococcus faecalis 2215770 B-T isolated from patient with pyelonephritis assessed as >3-log reduction in urinary bacterial titer after 16 hrs; format: functional, Urine; outline: as §2
Pseudomonas aeruginosa [33] = experiment: Antimicrobial activity against Pseudomonas aeruginosa 2062713 B-Q isolated from patient with pyelonephritis by Etest; format: functional
Escherichia coli [34] = experiment: Antimicrobial activity against Escherichia coli 1780063 B-A isolated from patient with pyelonephritis assessed as >3-log reduction in urinary bacterial titer after 12 hrs; format: functional, Urine; outline: as §2
Escherichia coli [35] = experiment: Antimicrobial activity against Escherichia coli 1780063 B-A isolated from patient with pyelonephritis assessed as >3-log reduction in urinary bacterial titer after 8 hrs; format: functional, Urine; outline: as §2

For C[C@H]1COc2c(N3CCN(C)CC3)c(F)cc3c(=O)c(C(=O)O)cn1c23.C[C@H]1COc2c(N3CCN(C)CC3)c(F)cc3c(=O)c(C(=O)O)cn1c23.O [LEVOFLOXACIN], which urinary bactericidal titer (Serratia marcescens [1]) is on record?
Its urinary bactericidal titer is 32 reciprocal titer.

And the urinary bactericidal titer (Escherichia coli [2])?
Its urinary bactericidal titer is 2048 reciprocal titer.

And the urinary bactericidal titer (Escherichia coli [3])?
Its urinary bactericidal titer is 2048 reciprocal titer.

What about the urinary bactericidal titer (Staphylococcus aureus [4]) of the same molecule?
Its urinary bactericidal titer is 128 reciprocal titer.

What about the urinary bactericidal titer [5] of the same molecule?
The urinary bactericidal titer was 4 reciprocal titer.

And the urinary bactericidal titer (Serratia marcescens [6])?
The urinary bactericidal titer was 512 reciprocal titer.

And the urinary bactericidal titer (Serratia marcescens [7])?
The urinary bactericidal titer was 32 reciprocal titer.

What about the Time (Enterococcus faecalis [8]) of the same molecule?
The Time was 0 h.

And the MIC (Escherichia coli [9])?
Its MIC is 0.047 µg/mL.

And the Time (Enterococcus faecalis [10])?
Its Time is 0 h.

And the urinary bactericidal titer (Escherichia coli [11])?
Its urinary bactericidal titer is 128 reciprocal titer.

What about the MIC [12] of the same molecule?
Its MIC is > 32 µg/mL.

What about the Time (Enterococcus faecalis [13]) of the same molecule?
The Time was 0 h.

What about the MIC (Staphylococcus aureus [14]) of the same molecule?
The MIC was 0.06 µg/mL.

And the urinary bactericidal titer (Escherichia coli [15])?
The urinary bactericidal titer was 2048 reciprocal titer.

And the urinary bactericidal titer (Pseudomonas aeruginosa [16])?
Its urinary bactericidal titer is 8 reciprocal titer.

What about the urinary bactericidal titer (Escherichia coli [17]) of the same molecule?
The urinary bactericidal titer was 512 reciprocal titer.

And the urinary bactericidal titer (Escherichia coli [18])?
The urinary bactericidal titer was 1024 reciprocal titer.

What about the Time (Enterococcus faecalis [19]) of the same molecule?
Its Time is 0 h.

And the urinary bactericidal titer [20]?
The urinary bactericidal titer was 1 reciprocal titer.

And the urinary bactericidal titer (Serratia marcescens [21])?
Its urinary bactericidal titer is 256 reciprocal titer.

What about the urinary bactericidal titer (Escherichia coli [22]) of the same molecule?
The urinary bactericidal titer was 2048 reciprocal titer.

What about the MIC (Escherichia coli [23]) of the same molecule?
The MIC was < 0.03 µg/mL.

And the urinary bactericidal titer (Escherichia coli [24])?
Its urinary bactericidal titer is 2048 reciprocal titer.

What about the urinary bactericidal titer (Escherichia coli [25]) of the same molecule?
The urinary bactericidal titer was 256 reciprocal titer.

Which urinary bactericidal titer (Escherichia coli [26]) does the source give for C[C@@H](O)[C@H]1C(=O)N2C(C(=O)O)=C(S[C@@H]3CN[C@H](CNS(N)(=O)=O)C3)[C@H](C)[C@H]12 [DORIPENEM] here?
Its urinary bactericidal titer is 32800 reciprocal titer.

And the MIC (Escherichia coli [27])?
The MIC was 0.03 µg/mL (≈ 0.0713 µM).

And the urinary bactericidal titer (Enterococcus faecalis [28])?
Its urinary bactericidal titer is 512 reciprocal titer.

What about the urinary bactericidal titer (Escherichia coli [29]) of the same molecule?
The urinary bactericidal titer was 8192 reciprocal titer.

What about the urinary bactericidal titer (Escherichia coli [30]) of the same molecule?
Its urinary bactericidal titer is 128 reciprocal titer.

And the urinary bactericidal titer (Enterococcus faecalis [31])?
Its urinary bactericidal titer is 2048 reciprocal titer.

What about the urinary bactericidal titer (Enterococcus faecalis [32]) of the same molecule?
Its urinary bactericidal titer is 512 reciprocal titer.

What about the MIC (Pseudomonas aeruginosa [33]) of the same molecule?
Its MIC is 0.5 µg/mL (≈ 1.19 µM).

And the urinary bactericidal titer (Escherichia coli [34])?
The urinary bactericidal titer was 4096 reciprocal titer.

What about the urinary bactericidal titer (Escherichia coli [35]) of the same molecule?
Its urinary bactericidal titer is 1024 reciprocal titer.
